Measured values gathered from unrelated publications.
Compare with care: the assays were run in different laboratories.

SMILES | system | conditions | measurement | result
CC(C)C[C@@H]1NC(=O)[C@H](C)NC(=O)[C@H](Cc2ccccc2)NCC2=CC=C(CN(C)C1=O)O2 | PAMPA | 100 µM, 17 h, pH 6.4 | Papp | 1.9 ×10⁻⁶ cm/s
CC(C)NCC(O)COc1cccc2ccccc12 (stereo not drawn) | PAMPA | 40 µM, 5 h, pH 7.4 | Papp | 14.3 ×10⁻⁶ cm/s
O=C1CC[C@H](N2Cc3cc(N4CCN(CC5CCN(c6ccc([C@@H]7c8ccc(O)cc8CC[C@@H]7c7ccccc7)cc6)CC5)CC4)ccc3C2=O)C(=O)N1 | female Sprague-Dawley rat, plasma | intravenous, 5 mg/kg, fed | AUC(0-inf) | 11600 ng·h/mL
CCCCCCCc1[nH]c2ccccc2c(=O)c1O | PAMPA | 40 µM, 5 h, pH 7.4 | Papp | 1.2 to 4 ×10⁻⁶ cm/s
CC(C)Cc1ccc(C(C)C(=O)O)cc1 (stereo not drawn) | PAMPA-BBB | pH 7.4 | Papp | 11.6 ×10⁻⁶ cm/s
Cc1c(C(=O)O)ccc2c3n(nc12)[C@@H]1[C@H](C3)N(CC2CC2)[C@@]2(C(=O)Nc3cc(Cl)ccc32)[C@H]1c1cccc(Cl)c1F | female minipig, plasma | oral, 2 mg/kg | Cmax | 900 nM
CC(C)C[C@@H]1NC(=O)CN(C)C(=O)[C@H](Cc2ccccc2)NCC2=CC=C(CNC1=O)O2 | PAMPA | 100 µM, 17 h, pH 6.4 | Papp | 1.3 ×10⁻⁶ cm/s
N#C[C@@]12C[C@@H]1[C@@H](n1cnc3c(N[C@@H](C4CCC4)C4CC4)nc(I)nc31)[C@H](O)[C@@H]2O | male Wistar rat, plasma | oral, 10 mg/kg | AUC(0-inf) | 349 ng·h/mL
O=[N+]([O-])c1ccc2c(c1)S(=O)(=O)C=C2 | PAMPA-BBB | pH 7.4 | Papp | 3.98 ×10⁻⁶ cm/s
